Assay outcomes (PubChem BioAssay)
Most compounds without a hit are left out; they make up all but 1.6% or so of the library.
PKD1 kinase inh = inhibitors of human PKD1 kinase, biochemical, fluorescence polarization; Serine/threonine-protein kinase D1 (Homo sapiens), Q15139; PKD1 kinase fluorescence polarization assay; inhibition, % (no concentration beside the values); 200,000 tested, 0.056% active; AID 797, 2007; in the data active = inhibition above about 50%
ABCG2 block = ABCG2 efflux pump inhibitors, primary screen, multiplex with ABCB1, IgMXP3 cells, flow cytometry. inhibition, % at 6.6 µM. JC-1 efflux. 190,000 tested, 0.1% active. Broad substrate specificity ATP-binding cassette transporter ABCG2 (Homo sapiens), Q9UNQ0. AID 1325, 2008;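 active = inhibition above 80%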
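Incubation: cells with compound and JC-1, 10 min at 25 °C, rotating, no wash / Test system: IgMXP3 (ABCG2) plus far-red-tagged CCRF-Adr (ABCB1) cells / Compound dosing: one concentration, 6.6 µM final / Also added: JC-1 fluorescent substrate / Evaluation: efflux inhibition in percent versus controls / Detection: flow cytometry, 530 nm JC-1 signal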
PHOSPHO1 inh = PubChem AID 1565; Phosphoethanolamine/phosphocholine phosphatase (Homo sapiens), Q8TCT1; recombinant PHOSPHO1, absorbance phosphatase assay; inhibition, % at 13.3 µM; 290,000 tested, 1.1% active; in the data active = inhibition above about 60%
p47phox inh = p47phox/p22phox peptide binding inhibitors, primary screen, biochemical, uHTS, NADPH oxidase regulatory subunit; AID 1274, 2008; fluorescence polarization, 2 h; 220,000 tested, 0.53% active; inhibition, % at 24.7 µM;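 active = inhibition above about 30%, limit read from the data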
Target sequence (P14598 whole entry, looked up): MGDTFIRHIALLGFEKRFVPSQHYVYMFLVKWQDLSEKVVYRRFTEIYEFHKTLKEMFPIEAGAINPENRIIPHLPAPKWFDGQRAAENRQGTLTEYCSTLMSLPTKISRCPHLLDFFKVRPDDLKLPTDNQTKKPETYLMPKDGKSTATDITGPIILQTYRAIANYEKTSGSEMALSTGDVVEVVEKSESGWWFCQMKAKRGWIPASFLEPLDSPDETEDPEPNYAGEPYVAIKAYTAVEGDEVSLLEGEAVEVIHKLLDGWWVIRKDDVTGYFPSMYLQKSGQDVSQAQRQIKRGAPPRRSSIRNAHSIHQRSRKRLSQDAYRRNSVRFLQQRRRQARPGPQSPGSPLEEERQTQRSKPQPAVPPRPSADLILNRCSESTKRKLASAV
HSV replic up = enhancers of HSV replication in host cells, fold increase, host cell viability; HSV replication augmentation in cells; maximum fold increase; 220,000 tested, 0.005% active; in the data active = maximum fold increase above about 1.5; tested in PC3 cells
ABCB1 block = ABCB1 efflux pump inhibitors, primary screen, cell-based, multiplex, flow cytometry, ABCG2 counter-screen | AID 1326, 2008 | CCRF-Adr cells, JC-1 efflux | 190,000 tested, 0.067% active | ATP-dependent translocase ABCB1 (Homo sapiens), P08183 | inhibition, % at 6.6 µM; in the data active = inhibition above about 40%;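 also: higher value means more JC-1 retained so stronger ABCB1 efflux block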
Numbers stand for hits; - = inactive; ? = inconclusive; . = no result given.

SMILES	PKD1 kinase inh	ABCG2 block	PHOSPHO1 inh	p47phox inh	HSV replic up	ABCB1 block
CC(C)CC(=O)Nc1nc(=S)ss1	-	-	-	-	-	-
Cc1ccc2c(c1C)NC(C(=O)O)C1CC=CC21 (stereo not drawn)	.	-	61.9	-	-	-
Cc1cc(C)n2nc(SCC(=O)c3cc(C)n(-c4cc(C)on4)c3C)nc2n1	-	-	102.3	-	-	-
Cc1nc2[nH]c(=S)[nH]c2cc1Br	-	-	101	-	-	-
Cc1cc(C(=O)CSc2nnc(-c3ccc(OC(F)F)cc3)o2)c(C)n1Cc1cccs1	-	-	94	-	-	-
C1CN(CC2CCN(c3nc4nonc4nc3N3CCSCC3)CC2)CCO1	-	-	-	34	-	-
CC(=O)N1CCc2[nH]c3ccccc3c2C1	-	-	-	-	-	-
O=C(Nc1ccc(Cc2ccncc2)cc1)c1cccc([N+](=O)[O-])c1	-	-	-	-	-	-
Cc1ccc(O)c(C(=O)c2cnc3c(c2)c(-c2ccc(F)cc2)c(C#N)c(=O)n3C)c1	-	-	-	-	-	-
O=C(N/N=C/c1ccc(Br)s1)c1c[nH]c2ccccc12	-	-	-	-	-	-
Cc1ccc(OCc2nnc(SCC(=O)CC(=O)Nc3ccccc3)o2)cc1	-	-	73	-	-	-
CCOC(=O)c1ccc(NC(=O)Nc2ccc(Cl)cn2)cc1	-	-	-	36.1	-	-
O=C1CC(O)(C(F)F)Oc2ccc3ccccc3c21 (stereo not drawn)	-	-	67	-	-	-
Cc1ccnc(NC(=O)c2cc([N+](=O)[O-])cc([N+](=O)[O-])c2)c1	-	-	65	-	-	-
CCn1c(COc2ccc(C(C)C)cc2)nnc1SCC(=O)Nc1nccs1	-	-	97	-	-	-
CCCCCOC(=O)CSc1nnc(-c2cc(OC)c(OC)c(OC)c2)o1	-	-	-	31	-	-
CN1C2C=C(N(CCc3c[nH]c4ccccc34)C(=O)c3ccc(Cl)cc3)CC1CC2 (stereo not drawn)	-	-	-	-	-	-
COc1ccc(CN2C(=O)c3cccnc3C2=O)cc1S(=O)(=O)NC1CCCCC1	.	.	69	.	.	.
O=C(Cc1c[nH]c2ccccc12)NCc1ccc(Cl)cc1Cl	-	-	-	-	-	-
CCN(CC)c1nc(C)c2c(c1C#N)CC(C)(C)OC2	-	-	-	-	-	-
OC(COc1ccccc1)Cn1c2ccccc2c2ccccc21 (stereo not drawn)	-	-	-	-	-	-
Cn1c(SC/C=C/c2ccccc2)nnc1-c1ccco1	-	-	-	-	-	-
COCc1cc(C)nc(N2CCN(c3ccccc3)CC2)c1C#N	-	-	-	-	-	-
CCc1nnc(NC(=O)CSc2nnc(COc3cccc(C)c3)o2)s1	-	-	88	-	-	-
CCOc1ccc2nc(-c3ccccc3)[nH]c2c1	-	-	-	-	-	-
SMILES	PKD1 kinase inh	ABCG2 block	PHOSPHO1 inh	p47phox inh	HSV replic up	ABCB1 block
O=C(/C=C/c1ccccc1)Nc1cccc(S(=O)(=O)Nc2ccccc2F)c1	-	-	-	-	-	-
CC(C)Oc1ccc(C(=O)Nc2ccc(N3CCCC3)cc2)cc1	-	-	-	34.4	-	-
CN(C)c1ccc(C(=S)N2CCCCCC2)cc1	-	-	-	-	-	-
O=C(/C=C/c1ccccc1)Nc1nc(-c2ccncc2)cs1	-	-	-	31	-	-
CCCS(=O)(=O)c1c(S(=O)(=O)CCC)c2ccc(C(N)=O)cn2c1C(=O)OC	-	-	-	-	-	-
CNS(=O)(=O)c1cccc(C(=O)OCC(=O)N2CCCC2)c1	.	.	-	.	.	.
CCN(CC)c1ccc(/C=N/Nc2cccc(C)c2)c(O)c1	-	-	-	-	?	-
CC(=O)N1CCN(C(=S)c2ccc(N(C)C)cc2)CC1	-	-	89.7	-	-	-
CCOC(=O)CC(=O)CSc1nnc2sc3ccccc3n12	-	-	64	-	-	-
Cc1ccccc1NC(=O)CCNS(=O)(=O)c1ccc2c(c1)CCC(=O)N2	.	.	62	.	.	.
